Bioassay records: PubChem BioAssay, several laboratories
Calb FLC: affects C. albicans growth with fluconazole | C. albicans CaCi-2 (fluconazole-resistant clinical isolate) + fluconazole, Alamar Blue growth, 48 h | growth inhibition, % (concentration not given with the values) | 0.57% of 300,000 active | AID 1979;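 active means growth inhibition above about 58% in most replicates, limit read from the data, passing the limit was not always enough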;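 further: all wells also contain fluconazole at 8 µg/ml as a sub-toxic cotreatment; 0% = median of DMSO wells and 100% = median of geldanamycin control wells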
Efflux pump mplx: blocks antifungal efflux pumps in multiplex yeast assay; S. cerevisiae Candida pump triplex, Nile Red efflux; inhibition, % at 10 µM; 0.44% of 330,000 active; AID 485275;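 active means plate passing quality check with inhibition over a set limit, or well fluorescence over plate mean plus 4 SD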;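 further: Nile Red retained in pooled yeast measured as flow cytometry median fluorescence; 0% = buffer negative control and 100% = Enniatin B positive control; higher means more Nile Red kept so more efflux inhibition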
H9c2 TAG inh: reduces triacylglycerol accumulation in H9c2 cells | Nile Red lipid (TAG) fluorescence; cells loaded with 200 µM oleic acid | inhibition, % at 12.5 µM | 0.66% of 230,000 active;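 active means pattern-corrected inhibition of lipid staining of at least 50% with the nuclear-stain viability signal not falling by more than 50%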;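 further: 0% = DMSO wells and 100% = triacsin C control wells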
GalR3 antag: blocks the human galanin receptor 3; O60755; HEK293 GalR3-CNG cAMP membrane potential fluorescence; galR3 body fused to GalR1 C-terminus; inhibition, % at 3 µM; AID 651719; 0.44% of 360,000 active;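 active means inhibition above the screen-wide average plus 3 SD, cut at about 13% in these data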;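 further: forskolin and galanin both at EC90 stimulate the cells; cAMP rise reported by CNG channel membrane potential dye signal; 0% = forskolin plus galanin with DMSO and 100% = forskolin alone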
Target sequence (O60755 1-299 limits assumed): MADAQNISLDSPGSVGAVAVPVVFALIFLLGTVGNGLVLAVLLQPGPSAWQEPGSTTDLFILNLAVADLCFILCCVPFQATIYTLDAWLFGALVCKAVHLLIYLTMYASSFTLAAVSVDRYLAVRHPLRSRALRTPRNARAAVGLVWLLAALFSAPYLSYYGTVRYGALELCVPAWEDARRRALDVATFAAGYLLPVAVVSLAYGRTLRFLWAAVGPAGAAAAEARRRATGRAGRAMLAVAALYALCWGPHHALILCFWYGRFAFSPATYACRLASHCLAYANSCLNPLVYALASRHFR
MC4R barr agon: activates human MC4R beta-arrestin recruitment | P32245 | U2OS MC4R beta-arrestin complementation, luminescence; percent of melanotan II response, DMSO zero | activation, % at 8.9 µM | 0.98% of 360,000 active | AID 540308;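 active means activation above a per-plate cutoff, the mean activation of sample wells on that plate plus 3 SD, cut at about 8% in these data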
Target sequence (P32245 whole entry, looked up): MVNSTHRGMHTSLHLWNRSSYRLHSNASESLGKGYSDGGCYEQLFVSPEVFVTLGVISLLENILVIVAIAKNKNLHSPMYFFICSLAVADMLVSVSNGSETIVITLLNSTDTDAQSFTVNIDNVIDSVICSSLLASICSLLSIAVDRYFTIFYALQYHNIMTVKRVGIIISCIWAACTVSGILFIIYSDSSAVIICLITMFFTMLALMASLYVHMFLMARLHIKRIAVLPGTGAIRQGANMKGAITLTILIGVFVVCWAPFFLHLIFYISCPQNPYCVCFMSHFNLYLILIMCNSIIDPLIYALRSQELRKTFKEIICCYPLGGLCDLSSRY
MC4R antagonist: blocks human MC4R cAMP signaling; P32245; MC4R-expressing cells, MTII-stimulated cAMP, LANCE TR-FRET; inhibition, % at 6.5 µM; 0.48% of 360,000 active;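 active means inhibition above its plate's cutoff, the mean of tested wells on that plate plus 3 SD, cut at about 29% in these data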;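 further: 0% = Melanotan II alone and 100% = Melanotan II plus saturating MCL0020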
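system = U2OS cells with stable human MC4R expression | also added = Melanotan II challenge after compound preincubation | dosing = one concentration, 6.5 µM nominal | incubation = compound 30 min, challenge 1 h, detection 1 h | measured by = TR-FRET with Eu-cAMP and labeled anti-cAMP, 671 nm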
H9c2 TAG conf: triacylglycerol accumulation inhibition, confirmation; shares compounds with H9c2 TAG inh; H9c2 lipid accumulation, Nile Red fluorescence; cells loaded with 200 µM oleic acid; inhibition, % at 12.5 µM; 71% of 990 active;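 active means mean inhibition across replicates of 40% or more; inactive means mean inhibition below 40%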;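 further: plate controls were DMSO only wells for no effect and Triacsin C treated wells for full effect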
* marks the source's active call; other numbers are inactive results; nt = not tested or not shown. The list is not random: actives were taken first. Their share in the collection is about 2.9%.

SMILES	Calb FLC	Efflux pump mplx	H9c2 TAG inh	GalR3 antag	MC4R barr agon	MC4R antagonist	H9c2 TAG conf
C=CC[C@@H](CC(=O)N(CCO)Cc1ccccc1)C(=O)N[C@H](COC(=O)[C@@H](CC=C)CC(=O)OC(C)(C)C)Cc1ccccc1	nt	-1	50*	-9	9.3*	8	70*
O=C1C(NS(=O)(=O)c2cccs2)=C(N2CCN(c3cccc(C(F)(F)F)c3)CC2)C(=O)c2ccccc21	20	0	60*	-6	1	1	78*
COC(=O)c1cc(C(=O)N2CCN(c3ccccc3OC)CC2)cc([N+](=O)[O-])c1	36	0	51*	-4	-1	-23	85*
Nc1ccccc1Nc1cccc(C(F)(F)F)c1	-23	0	68*	-2	1	-2	74*
CCc1nc2ccc(C(=O)NCCOc3ccc(OC)cc3)cn2c1N(C)Cc1cccs1	nt	nt	2	-4	3	12	nt
CCOC(=O)[C@@H]1[C@H]2COc3ccc(Br)cc3[C@@H]2N2C(=O)N(c3ccc(C(F)(F)F)cc3)C(=O)[C@@]12C	24	0	52*	-7	-1	6	69*
CCOC(=O)C(=O)Nc1nnc(COc2ccccc2)s1	1	0	6	-4	1	14	nt
CCOC(=O)C1=C(C)N(C[C@@H]2CC[C@@H](Cc3ccc(-c4ccccc4)cc3)O2)C(=O)NC1c1cccc2ccccc12 (stereo not given in full)	nt	1	78*	-5	3	4	78*
CC(C)(C)NC(=O)C(c1ccc(-c2ccccc2)cc1)N(C[C@H]1CC[C@@H]([C@@H]2CC[C@H](CO)O2)O1)C(=O)c1ccc(-c2ccccc2)cc1 (stereo not given in full)	nt	0	60*	nt	1	3	67*
CC1(C)CC(Cc2ccccc2C(F)(F)F)N(C(=O)OC(C)(C)C)C1 (stereo not given)	nt	nt	nt	-3	nt	nt	nt
C=CC[C@@H](CC(=O)N(CCO)Cc1ccccc1)C(=O)N[C@@H](COC(=O)[C@@H](CC=C)Cc1ccc(F)cc1)Cc1ccccc1	nt	0	75*	-10	-1	17	62*
COc1ccc(NC(=O)Cn2c(-c3ccccc3)cn(-c3ccc(C)cc3)c2=O)cc1	-5	0	56*	-1	-1	3	27
COc1ccc(C(=O)Nc2ccc(Cl)cc2C(=O)NCc2ccco2)cc1	0	0	61*	-6	2	-3	73*
COC(=O)CN1C(=O)COc2ccc(S(=O)(=O)N3CCCCC3)cc21	nt	nt	9	-1	2	8	nt
O=C(Cc1ccccc1)Nc1nc(-c2cccs2)cs1	-3	0	62*	-4	-3	-3	32
C[C@H]1CCCCO[C@H](CN(C)CC2CCCCC2)[C@@H](C)CN([C@@H](C)CO)C(=O)c2cc(NS(=O)(=O)c3ccccc3)ccc2O1	nt	nt	57*	-7	0	7	58*
O=[N+]([O-])c1ccc(Nc2nc(NC3CCCCC3)nc(N3CCCC3)n2)cc1	19	0	61*	-8	3	2	82*
CCOc1ccc(CCNC(=O)CCc2nc(-c3ccc(OC)cc3)no2)cc1OCC	-2	0	52*	3	2	3	39
C[C@H](CO)N1C[C@H](C)[C@@H](CN(C)Cc2ccc(-c3ccccc3)cc2)Oc2c(NC(=O)Cc3ccccc3)cccc2C1=O	nt	1	50*	nt	1	14	59*
CCOC(=O)[C@H]1[C@H]2COc3ccc(Cl)cc3[C@@H]2N2C(=O)c3cc(Cl)ccc3NC(=O)[C@@]12C	nt	nt	50*	-7	0	15	53*
COCCOC(=O)c1c(NC(=O)CN2CCOCC2)sc(C(N)=O)c1C	12	0	6	-2	-1	15	nt
C=CCNc1ncnc2c1ncn2[C@H]1CN(Cc2ccc(-c3ccccc3)cc2)C[C@@H](CO)O1	nt	nt	4	-8	-1	8	nt
CCOC(=O)[C@]12CCCC=C1N(CCC1=CCCCC1)C(=O)[C@H](CC(=O)NCc1cccc(C(F)(F)F)c1)C2	nt	nt	nt	-10	nt	nt	nt
COc1cc(OC)cc(C(=O)NC(c2ccccc2)c2ccccc2)c1	-2	0	nt	-4	1	2	nt
CCCCNc1ccc2c(c1)OC[C@@H](Cc1ccccc1)NS2(=O)=O	nt	nt	nt	2	nt	nt	nt
SMILES	Calb FLC	Efflux pump mplx	H9c2 TAG inh	GalR3 antag	MC4R barr agon	MC4R antagonist	H9c2 TAG conf
Cc1cc(N2CCN(C(=O)OC(C)(C)C)C[C@@H]2C)ccc1N1C[C@@H](C)O[C@@H](C)C1	nt	nt	nt	-8	nt	nt	nt
Cc1ccc2sc(N(CCN(C)C)C(=O)c3ccc4ccccc4c3)nc2c1C	-19	0	nt	2	-1	5	nt
CCOc1ccc(NC(=O)c2ccc(NC(=O)CSc3nc4ccccc4c(=O)[nH]3)cc2)cc1	18	0	61*	3	-1	8	63*
CCCCCc1cc(=O)oc2c(C(CCN(CC)CC)c3cc(OC)c(OC)c(OC)c3)c(OC)cc(OC)c12 (stereo not given)	50	0	114*	-4	0	19	97*
C[C@@H]1CN([C@H](C)CO)C(=O)c2c(c3ccccc3n2C)-c2ccccc2CO[C@H]1CN(C)Cc1ccccc1	nt	nt	34	-6	7	19	nt
Cc1ccc(OCC(O)CNC2CCCC2)c(C)c1 (stereo not given)	-1	0	nt	-12	-1	-2	nt
COc1ccc(SCC(O)Cn2c3ccccc3c3ccccc32)c(OC)c1 (stereo not given)	nt	nt	nt	-7	nt	nt	nt
CCOc1ccc(S(=O)(=O)Nc2nc3ccccc3nc2Cl)cc1	23	0	nt	-8	0	6	nt
O=[N+]([O-])c1ccc(/C=N/Nc2ncccc2[N+](=O)[O-])s1	1	0	64*	-4	1	-5	33
C=CCC[C@@H](Cc1ccc(F)cc1)C(=O)OC[C@@H](NC(=O)[C@@H](CC=C)CC(=O)N[C@H](CO)Cc1ccccc1)C(C)(C)C	nt	0	62*	-9	0	-1	66*
CC1(C(=O)NCc2cccc(C(F)(F)F)c2)CCN1C1Cc2ccccc2C1 (stereo not given)	nt	nt	-9	-8	1	-5	nt
O=C(Nc1nc(-c2ccccc2)cs1)C1CCCN(S(=O)(=O)c2cccc([N+](=O)[O-])c2)C1 (stereo not given)	-19	0	62*	-7	-1	3	47*
CCOc1ccc(CCNC(=O)CCc2nc(-c3ccc(C)cc3)no2)cc1OCC	7	0	63*	2	-1	-1	45*
CCNc1nc(SC(C)C(=O)Nc2ccccc2)nc(N(C)C)n1 (stereo not given)	-6	0	54*	-3	-1	-1	28
CCCCn1c(=O)[nH]c(=O)c2c1nc(-c1ccc(OCC)cc1)n2CC	10	0	nt	-8	0	7	nt
